Some results are limits rather than exact numbers.

Holding throughout (format): cell-based
Assay [1] has as its target T1, P2X purinoceptor 4 (Homo sapiens) (UniProt Q99571).
T1 sequence (whole entry): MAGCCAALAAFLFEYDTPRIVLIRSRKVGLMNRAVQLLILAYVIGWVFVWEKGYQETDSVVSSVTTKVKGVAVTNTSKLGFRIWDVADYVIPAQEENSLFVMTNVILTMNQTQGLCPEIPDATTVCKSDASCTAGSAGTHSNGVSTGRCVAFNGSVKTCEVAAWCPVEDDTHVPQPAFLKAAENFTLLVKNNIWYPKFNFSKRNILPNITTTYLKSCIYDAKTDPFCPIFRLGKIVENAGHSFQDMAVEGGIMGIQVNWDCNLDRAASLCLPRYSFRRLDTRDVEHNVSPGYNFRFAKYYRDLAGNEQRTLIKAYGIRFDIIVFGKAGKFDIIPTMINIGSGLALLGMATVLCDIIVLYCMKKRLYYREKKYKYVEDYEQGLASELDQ
Put plainly: Antagonist activity at human P2X4 receptor expressed in human 1321N1 cells assessed as inhibition of ATP-induced cytosolic calcium influx at 100 uM preincubated for 30 mins followed by ATP addition by Fluo-4 AM dye-based fluorescence assay. In short, it runs like this:
(§1)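 Human P2X4 stably transfected into 1321N1 astrocytoma cells. Inhibition of ATP-induced calcium influx measured as in earlier work. Compounds were first screened at a single high concentration, chosen according to their solubility.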

For the next assay, the target named is T2, P2X purinoceptor 4 (Homo sapiens, UniProt Q99571).
T2 sequence (Q99571 whole entry): T1 sequence (whole entry)
Put plainly: Antagonist activity at human P2X4 receptor expressed in human 1321N1 cells assessed as inhibition of ATP-induced cytosolic calcium influx preincubated for 30 mins followed by ATP addition by Fluo-4 AM dye-based fluorescence assay. In short, it runs like this: as §1

Assay [2] deals with T1, P2X purinoceptor 4 (Homo sapiens). Put plainly: Antagonist activity at human P2X4 receptor expressed in human 1321N1 cells assessed as inhibition of ATP-induced cytosolic calcium influx at 300 uM preincubated for 30 mins followed by ATP addition by Fluo-4 AM dye-based fluorescence assay. The method, boiled down: as §1
For assay [3] the target is unchanged. In words: Antagonist activity at human P2X4 receptor expressed in human 1321N1 cells assessed as inhibition of ATP-induced cytosolic calcium influx at 20 uM preincubated for 30 mins followed by ATP addition by Fluo-4 AM dye-based fluorescence assay. In short, it runs like this:
as §1

Assay [4] has the same target. In words: Antagonist activity at human P2X4 receptor expressed in human 1321N1 cells assessed as inhibition of ATP-induced cytosolic calcium influx at 10 uM preincubated for 30 mins followed by ATP addition by Fluo-4 AM dye-based fluorescence assay. The method, boiled down:
as §1

As for `C1=Cc2ccccc2N(Cc2ccccc2)c2ccccc21`, in assay [1], the inhibition (usually the relative decrease from the control value, in per cent) was 34%. Further, the IC50 (in general, the concentration needed to halve the response being measured) on P2X purinoceptor 4 was > 100 µM.
For `CN1CCC(NC(=O)N2c3ccccc3C=Cc3ccccc32)CC1` the same measures were 56% and ≥ 100 µM.
For `O=C(NCCc1ccccc1)N1c2ccccc2C=Cc2ccccc21` the same measures were 107% and 36.2 µM.
With `CCCCNC(=O)N1c2ccccc2C=Cc2ccccc21`, the inhibition in assay [1] turned out to be 49%. Further, the 50% inhibitory concentration (IC50) at P2X purinoceptor 4 was ≥ 100 µM.
The corresponding values for `CC(C)(C)NC(=O)N1c2ccccc2C=Cc2ccccc21` are 92% and 13.8 µM.
For `NC(=O)N1c2ccccc2CC(O)c2ccccc21` (racemic) [LICARBAZEPINE] the same measures were 28% and > 100 µM.
`NC(=O)N1c2ccccc2C=Cc2ccc(O)cc21`: the inhibition in assay [2] was determined as 99%. In addition, the IC50 at P2X purinoceptor 4 was 72.8 µM.
As to `CC(=O)O[C@H]1Cc2ccccc2N(C(N)=O)c2ccccc21` [ESLICARBAZEPINE ACETATE], in assay [3], the inhibition came to 25%. The IC50 at P2X purinoceptor 4 is > 20 µM.
`NC(=O)N1c2ccccc2C=Cc2c1ccc1ccccc21`: the inhibition in assay [1] stood at 91%. For the same compound, the half-inhibitory concentration (IC50) at P2X purinoceptor 4 worked out at 51.4 µM.
In the case of `COC(=O)N1c2ccccc2C=Cc2ccccc21`, the inhibition in assay [1] came out at 51%. The concentration for half-maximal inhibition (IC50) at P2X purinoceptor 4 is 100 µM.
The corresponding values for `CN(C)CCCNC(=O)N1c2ccccc2C=Cc2ccccc21` are 54% and 100 µM.
For `O=C(c1ccccc1)N1c2ccccc2C=Cc2ccccc21` the same measures were 75% and 23.3 µM.
The corresponding values for `O=C(Nc1ccncc1)N1c2ccccc2C=Cc2ccccc21` are 30% and > 100 µM.
Regarding `NC(=O)N1c2ccccc2CCc2ccccc21`, the inhibition in assay [1] is 35%. The IC50 at P2X purinoceptor 4 was > 100 µM.
The corresponding values for `CC(=O)N1c2ccccc2C=Cc2ccccc21` are 39% and > 100 µM.
For `CN(C)CCN(C)C(=O)N1c2ccccc2C=Cc2ccccc21` the same measures were 42% and ≥ 100 µM.
For `O=C(NCc1ccccc1)N1c2ccccc2C=Cc2ccccc21` the same measures were 75% and 78.9 µM.
As to `CC(C)N(C(=O)c1cccc2c1Nc1ccccc1C=C2)C(C)C`, the inhibition in assay [1] is 74%. For the same compound, the IC50 on P2X purinoceptor 4 was 30.6 µM.
With `COc1ccc2c(c1)N(C(N)=O)c1ccccc1C=C2`, in assay [1], the inhibition came out at 30%. At P2X purinoceptor 4, the IC50 was > 100 µM.
For `CN(C)c1ccc2c(c1)N(C(N)=O)c1ccccc1C=C2` the same measures were 39% and 15.3 µM.
`O=C(N1CCC(O)CC1)N1c2ccccc2C=Cc2ccccc21`: the IC50 at P2X purinoceptor 4 is > 100 µM.
For the compound `NC(=O)N1c2ccccc2C=Cc2cc(O)ccc21`, the inhibition in assay [2] was found to be 82%. Besides, the IC50 at P2X purinoceptor 4 was found to be 146 µM.
Consider `NC(=O)N1c2ccccc2C2OC2c2ccccc21` (stereo not given) [CARBAMAZEPINE EPOXIDE], for which the inhibition in assay [4] was 1%. Further, the IC50 on P2X purinoceptor 4 was > 10 µM.
On to `CCN(CC)C(=O)N1c2ccccc2C=Cc2ccncc21`, for which the inhibition in assay [1] was 52%. The IC50 at P2X purinoceptor 4 was 100 µM.
Take `NC(=O)N1c2ccccc2C=Cc2ccccc21` [CARBAMAZEPINE]: the inhibition in assay [1] is 35%. The IC50 at P2X purinoceptor 4 is > 100 µM.
The corresponding values for `NC(=O)N1c2ccccc2C=Cc2ccc(F)cc21` are -2% and > 100 µM.
With `CCN(CC)C(=O)N1c2ccccc2C=Cc2cccc(C(=O)N(C(C)C)C(C)C)c21`, the IC50 at P2X purinoceptor 4 came to 52.5 µM.
On to `CNC(=O)N1c2ccccc2C=Cc2ccccc21`, for which the inhibition in assay [1] was 47%. Further, the IC50 on P2X purinoceptor 4 is ≥ 100 µM.
For the compound `CN(C)C(=O)N1c2ccccc2C=Cc2ccccc21`, the inhibition in assay [1] stood at 49%. The 50% inhibitory concentration (IC50) at P2X purinoceptor 4 is ≥ 100 µM.
For `Cc1ccc2c(c1)N(C(N)=O)c1ccccc1C=C2` the same measures were 21% and > 100 µM.
As for `NC(=O)N1c2ccccc2C=C(N)c2ccccc21`, in assay [4], the inhibition worked out at 12%. In addition, the IC50 at P2X purinoceptor 4 was > 10 µM.
`O=C(N1CCOCC1)N1c2ccccc2C=Cc2ccccc21`: the inhibition in assay [1] was found to be 50%. Also, at P2X purinoceptor 4, the IC50 is ≥ 100 µM.
For `NC(=O)N1c2ccccc2CC(=O)c2ccccc21` [OXCARBAZEPINE], the inhibition in assay [4] is 10%. For the same compound, the IC50 on P2X purinoceptor 4 was > 10 µM.
As to `CNC1=Cc2ccccc2N(C(N)=O)c2ccccc21`, the inhibition in assay [1] stood at 80%. Besides, the concentration for half-maximal inhibition (IC50) on P2X purinoceptor 4 worked out at 36.9 µM.
For `NC1CCC(NC(=O)N2c3ccccc3C=Cc3ccccc32)CC1` (stereo not given), in assay [4], the inhibition was found to be 11%. The IC50 at P2X purinoceptor 4 is > 10 µM.
`O=C(N(CCO)CCO)N1c2ccccc2C=Cc2ccccc21`: the inhibition in assay [1] is 2%. At P2X purinoceptor 4, the IC50 is > 100 µM.
For `CC(C)NC(=O)N1c2ccccc2C=Cc2ccccc21` the same measures were 47% and 19.2 µM.
For `CCOC1Cc2ccccc2N(C(N)=O)c2ccccc21` (racemic) the same measures were 17% and > 100 µM.
With `NC(=O)N1c2ccccc2C=Cc2ccc(C(F)(F)F)cc21`, the inhibition in assay [1] was 72%. In addition, the IC50 on P2X purinoceptor 4 worked out at 54.6 µM.
Regarding `COC1=Cc2ccccc2N(C(N)=O)c2ccccc21`, the inhibition in assay [1] came out at 34%. Also, on P2X purinoceptor 4, the IC50 was > 100 µM.
On to `COc1ccc(CCNC(=O)N2c3ccccc3C=Cc3ccccc32)cc1`, for which the inhibition in assay [1] stood at 83%. On P2X purinoceptor 4, the half-maximal inhibitory concentration (IC50) turned out to be 27.4 µM.
For the compound `O=C(OCc1ccccc1)N1c2ccccc2C=Cc2ccccc21`, the inhibition in assay [4] came to 73%. In addition, the IC50 at P2X purinoceptor 4 is 6.02 µM.
For `O=C(NC1CCC(O)CC1)N1c2ccccc2C=Cc2ccccc21` (stereo not given), in assay [3], the inhibition came out at 0%. The IC50 on P2X purinoceptor 4 is > 20 µM.
On to `CC(C)COC(=O)N1c2ccccc2C=Cc2ccccc21`, for which the inhibition in assay [1] is 58%. Moreover, the IC50 at P2X purinoceptor 4 is 100 µM.
The corresponding values for `NC(=O)N1c2ccccc2C=Cc2cc(F)ccc21` are 11% and > 100 µM.
As to `O=C(Nc1ccccc1)N1c2ccccc2C=Cc2ccccc21`, the inhibition in assay [1] turned out to be 49%. Further, at P2X purinoceptor 4, the IC50 is 100 µM.

For the origin of these results see ChEMBL document CHEMBL3102848, “Carbamazepine derivatives with P2X4 receptor-blocking activity” (Bioorg Med Chem, 2014).
